A selection: hits, their analogues and other compounds. The true share with any hit is near 3.6%.
HIF act: HIF pathway transcriptional activators, primary screen, cell-based, U2OS HRE-luciferase, luminescence | U2OS HRE-luciferase reporter; normalized: DMSO 0%, desferrioxamine 100% | 300,000 compounds, 0.32% hits | activation, % at 7.5 µM (by protocol);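 active = mean activation of at least 10% of the iron chelator positive control signal, with at least half of replicates also reaching 10%; inconclusive = mean and replicate majority disagree about reaching 10%; inactive = mean and most replicates under 10%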
T cruzi inh: inhibitors of intracellular T. cruzi growth, primary screen, luminescence, NIH3T3 host cells; AID 1885, 2009; inhibition, % (test concentration not listed); T. cruzi beta-gal in NIH3T3, 90 h; 300,000 compounds, 1.4% hits;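 active = mean inhibition across valid replicates above about 55%, limit read from the data; inconclusive = mean below that limit but half or more replicates reach it; inactive = mean below it, under half of replicates reach it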;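 note: signal also drops with host cell toxicity which is not excluded here; higher percent means less beta-gal luminescence so fewer parasites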
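Test system: β-gal T. cruzi (Tulahuen C4) inside NIH/3T3 cells / Quantity: 5,000 cells/well / Measured by: luminescence from GalScreen with 0.05% NP40, read after 60 min / Medium: DMEM plus 2% FBS / Measure: parasite load inhibition, % / Reagent: Tulahuen C4 trypomastigotes, 5000/well / Schedule: co-culture of at least 90 h after 3 h attachment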
Beta apoptosis: inhibitors of cytokine-induced beta cell apoptosis, primary screen, luminescence; 300,000 compounds, 0.8% hits; AID 435005, 2010; protection from apoptosis, % (concentration not given with the values); INS-1E cytokine-induced death, ATP luminescence, 48 h; percent of positive-control rescue, neutral wells zero;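 active = Every replicate reaches about 75%, or at least half do and their mean reaches it too, limit read from the data; inconclusive = At least half of replicates reach the limit but their mean does not; inactive = Under half of replicates reach the limit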;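 note: higher means more ATP so stronger rescue from cytokine killing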
CSC inhib: cancer stem cell viability inhibitors, primary screen, luminescence; cancer stem cell-like cells viability; inhibition, % at 7.5 µM; 300,000 compounds, 1.1% hits; AID 2717, 2010; in the data active = inhibition above about 75%; inconclusive = no clear call, values can overlap the other calls; tested in HMLE shEcad cells
SKKanGAS inh: S. pyogenes SKKanGAS growth inhibitors in kanamycin, primary screen, streptokinase expression inhibitor project, SKKanGAS strain, BacTiter-Glo luminescence. 6 h. AID 1662, 2009. 300,000 compounds, 1.3% hits. inhibition, % at 7.5 µM;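 active = mean replicate score, as percent of positive control median, at least 50; inconclusive = mean below 50 but one replicate at or above 50; inactive = mean and every replicate below 50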;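 note: strain carries kanamycin resistance gene driven by streptokinase promoter and grows in 40 µg/ml kanamycin; loss of luminescence reflects streptokinase promoter inhibition or plain growth inhibition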
PfHsp90 set2: growth inhibition of PfHsp90-expressing yeast, primary screen, antimalarial PfHsp90 inhibitor project, S. cerevisiae, BacTiter-Glo luminescence, single point, set 2. BacTiter-Glo ATP, 48 h; yeast lacking PDR1 and PDR3 efflux regulators. 310,000 compounds, 0.32% hits. AID 504621, 2011. inhibition, % at 9.4 µM;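 active = every replicate shows inhibition above about 80%, whatever the replicate mean, limit read from the data; inconclusive = mean inhibition reaches the set limit but some replicate falls short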
Numbers stand for hits; i = inactive; ? = inconclusive; nt = not tested or not shown.

SMILES	HIF act	T cruzi inh	Beta apoptosis	CSC inhib	SKKanGAS inh	PfHsp90 set2
CC(=O)NC(c1ccccc1)c1cc(Cl)c2cccnc2c1O (centres undefined)	i	?	98	104	79	107
C#CCOCCOCCOCCNc1nc(N2CCN(C(=O)CCCCCCCCCCNC(=O)[C@@H](CCC(=O)O)n3cc(CCCCCN)nn3)CC2)nc(N2CCN(C(=O)CCCCCCCCCCNC(=O)[C@H](CCCCN)n3cc(C[C@@H](C)CC)nn3)CC2)n1	nt	nt	i	i	nt	i
CCn1ccnc1CN1CCc2c([nH]c3ccccc23)C1C1CCCCC1 (centres undefined)	i	i	i	i	79	i
O=[N+]([O-])c1nn(-c2ccccc2)[n+]([O-])c1N1CCN(c2ccccc2)CC1	i	85	i	i	i	i
N#Cc1c(-c2ccc(Cl)cc2)c(-c2ccc(Cl)cc2)nn(CCOC(=O)CCC(=O)O)c1=O	nt	nt	nt	nt	nt	i
c1ccc(-c2ccc3[nH]ccc3c2)cc1	nt	nt	i	i	nt	i
S=C(c1ccc2c(c1)OCO2)N1CCOCC1	i	i	i	i	i	i
CCCCCCCC[n+]1cccc(C(=O)N(CC)CC)c1	i	i	i	i	i	i
COc1ccccc1CN1CCC(n2nccc2NC(=O)CCCc2ccccc2)CC1	i	i	i	i	i	i
Cc1cccc(N2CCN(C(=S)Nc3ccc4nc(N5CCN(C)CC5)cc(C)c4c3)CC2)c1C	i	65	nt	nt	i	i
Oc1ccc[n+](CCCCC[n+]2cccc(O)c2)c1	i	i	i	i	i	i
Oc1c(Br)cc(Br)cc1/C=N/NC(=S)N[C@H]1CC2C=CC1C2 (some centres undefined)	i	i	i	102	120	i
CC(=O)c1ccccc1NC(=O)COC(=O)C1=NN(c2ccccc2)C(=O)CC1	nt	nt	nt	nt	nt	i
Cc1nc(C(N)=O)c(N)n1CCc1ccccc1	i	i	i	i	i	i
CCCc1cc(=O)n(-c2nc3ccccc3s2)[nH]1	i	i	i	140	i	i
Cc1ccc(NC(=O)c2nc(S(=O)(=O)Cc3ccccc3C)ncc2Cl)cc1C	i	i	i	103	68	i
COc1ccc(C2c3[nH]c4ccccc4c3C[C@H]3C(=O)N(C4CCN(Cc5ccccc5)CC4)CC(=O)N23)c(OC)c1 (some centres undefined)	i	i	i	i	i	i
CC(=O)Nc1ccc(C(=O)CCl)cc1	nt	nt	i	i	nt	nt
COc1ccc(C(=O)Nc2nc3c(s2)Cc2cc(OC)ccc2-3)cc1	i	i	i	i	i	i
O=S(=O)(c1ccc(Cl)cc1)N1CCN(C2CCN(Cc3ccccc3)CC2)CC1	i	61	i	i	i	i
N/C(=N\OC(=O)c1cccc(Cn2cc(C(F)(F)F)ccc2=O)c1)c1ccccc1	i	i	113	i	i	i
O=C(/C=C1\C(=O)Nc2ccccc21)/C=C1\C(=O)Nc2ccccc21	nt	nt	nt	nt	nt	i
CC(C)(C)[C@@H]1COC(=O)[C@@H](Cc2ccc(F)cc2)C/C=C\C[C@H](CC(=O)N(CCO)Cc2ccccc2)C(=O)N1	nt	nt	i	nt	nt	i
CCOC(=O)C1CCCN(Cc2ccc(O)c(OC)c2)C1 (centres undefined)	i	58	i	i	i	nt
Cc1cc(Br)c2c(c1)/C(=C/C(=O)c1cccs1)C(=O)N2	i	58.4	i	i	i	87.8
CCS(=O)(=O)N1Cc2ccccc2CC1C(=O)NCCc1ccccc1 (centres undefined)	i	i	i	i	i	i
CNC(=O)c1nnsc1S(=O)c1ccc(Cl)cc1 (centres undefined)	i	60.3	nt	nt	i	i
Cc1ccc(C(=O)CSc2nc(-c3ccccc3)ccc2C#N)cc1	i	?	i	84	i	i
Cc1c(CN2CCC(CO)(Cc3ccccc3)CC2)c2ccccc2n1C	i	57	i	i	i	i
CC(C)(C)NC(=O)C(c1ccc(F)cc1)N(CCc1ccccc1)C(=O)c1ccn[nH]1 (centres undefined)	i	i	i	i	i	i

High-throughput results: PubChem BioAssay, Broad Institute
